pKi: −log10 of the molar value.
Experiments:
calcium channel = experiment: PDSP radioligand binding, calcium channel
V1A = V1A (Homo sapiens, UniProt P37288); experiment: PDSP radioligand binding, V1A
5HT3 = 5HT3 (Homo sapiens, UniProt P46098); experiment: PDSP radioligand binding, 5HT3; conditions: 10 μM
5HT2B = 5HT2B (Homo sapiens, UniProt P41595); experiment: PDSP radioligand binding, 5HT2B; conditions: 10 μM
SERT = SERT (Homo sapiens, UniProt P31645); experiment: PDSP radioligand binding, SERT; conditions: 10 μM
A7 [1] = target: A7 (Rattus norvegicus, UniProt Q05941); experiment: PDSP radioligand binding, A7 sourced from rodent brain; conditions: 10 μM
A2B4 = A2B4 (Rattus norvegicus, UniProt P12389+P12392); experiment: PDSP radioligand binding, A2B4; conditions: 10 μM
A7 [2] = experiment: PDSP radioligand binding, A7; conditions: 10 μM
SNI mice = experiment: Rotorod test of motor performance; format: in vivo, mouse; conditions: IV 10 mg/kg, 48 h after injection, third trial
Outline: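 SNI mice given IV vehicle or test compound 10 mg/kg in sterile saline, tested 48 h later. Automated rotorod accelerating to 40 rpm over 200 s. Two training runs; latency to fall recorded on third trial. n = 6 per group; two-tailed t test.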

AMPA = experiment: PDSP radioligand binding, AMPA
5HT1A = 5HT1A (Homo sapiens, UniProt P08908); experiment: PDSP radioligand binding, 5HT1A; conditions: 10 μM
DOR = DOR (Homo sapiens, UniProt P41143); experiment: PDSP radioligand binding, DOR; conditions: 10 μM
Alpha2b = Alpha2b (Homo sapiens, UniProt P18089); experiment: PDSP radioligand binding, Alpha2b; conditions: 10 μM
H1 = H1 (Homo sapiens, UniProt P35367); experiment: PDSP radioligand binding, H1; conditions: 10 μM
M2 = M2 (Homo sapiens, UniProt P08172); experiment: PDSP radioligand binding, M2; conditions: 10 μM
Alpha1b = Alpha1b (Homo sapiens, UniProt P35368); experiment: PDSP radioligand binding, Alpha1b; conditions: 10 μM
Alpha2a = Alpha2a (Homo sapiens, UniProt P08913); experiment: PDSP radioligand binding, Alpha2a; conditions: 10 μM
D4 = D4 (Homo sapiens, UniProt P21917); experiment: PDSP radioligand binding, D4; conditions: 10 μM
V1B = V1B (Homo sapiens, UniProt P47901); experiment: PDSP radioligand binding, V1B
5HT7 = 5HT7 (Homo sapiens, UniProt P34969); experiment: PDSP radioligand binding, 5HT7; conditions: 10 μM
Beta1 = Beta1 (Homo sapiens, UniProt P08588); experiment: PDSP radioligand binding, Beta1; conditions: 10 μM
5HT2C = 5HT2C (Homo sapiens, UniProt P28335); experiment: PDSP radioligand binding, 5HT2C; conditions: 10 μM
5HT1D = 5HT1D (Homo sapiens, UniProt P28221); experiment: PDSP radioligand binding, 5HT1D; conditions: 10 μM
A4B2 [3] = target: T1, A4B2 (Rattus norvegicus, UniProt P09483+P12390); experiment: PDSP radioligand binding, A4B2 sourced from rodent brain; conditions: 10 μM
KOR = KOR (Homo sapiens, UniProt P41145); experiment: PDSP radioligand binding, KOR
Beta2 = Beta2 (Homo sapiens, UniProt P07550); experiment: PDSP radioligand binding, Beta2; conditions: 10 μM
A3B4 = A3B4 (Rattus norvegicus, UniProt P04757+P12392); experiment: PDSP radioligand binding, A3B4; conditions: 10 μM
D2 = D2 (Homo sapiens, UniProt P14416); experiment: PDSP radioligand binding, D2; conditions: 10 μM
M5 = M5 (Homo sapiens, UniProt P08912); experiment: PDSP radioligand binding, M5; conditions: 10 μM
Alpha1a = Alpha1a (Homo sapiens, UniProt P35348); experiment: PDSP radioligand binding, Alpha1a; conditions: 10 μM
M4 = M4 (Homo sapiens, UniProt P08173); experiment: PDSP radioligand binding, M4; conditions: 10 μM
Beta3 = Beta3 (Homo sapiens, UniProt P13945); experiment: PDSP radioligand binding, Beta3; conditions: 10 μM
5HT6 = 5HT6 (Homo sapiens, UniProt P50406); experiment: PDSP radioligand binding, 5HT6; conditions: 10 μM
5HT1B = 5HT1B (Homo sapiens, UniProt P28222); experiment: PDSP radioligand binding, 5HT1B; conditions: 10 μM
NMDA = experiment: PDSP radioligand binding, NMDA
A2B2 = A2B2 (Rattus norvegicus, UniProt P12389+P12390); experiment: PDSP radioligand binding, A2B2; conditions: 10 μM
A4B2 [4] = target: T1, A4B2; experiment: PDSP radioligand binding, A4B2; conditions: 10 μM
BZP rat brain = experiment: PDSP radioligand binding, BZP rat brain; conditions: 10 μM
5HT5a = 5HT5a (Homo sapiens, UniProt P47898); experiment: PDSP radioligand binding, 5HT5a; conditions: 10 μM
[5] = test system: mouse spared nerve injury (SNI) model; experiment: Mechanical sensitivity; format: in vivo
Outline: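 Male C57Bl6/J SNI mice, hindpaw mechanical hypersensitivity confirmed 2 weeks post-surgery. Tail-vein IV injection in 100 μL sterile saline (DMSO stock diluted; vehicle DMSO-matched): test compound 10 mg/kg, gabapentin 100 mg/kg, or vehicle, n = 6 each. Blinded von Frey testing (modified up–down) at set time points. Mean ± SEM; two-way ANOVA with Bonferroni post hoc.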

V2 = V2 (Homo sapiens, UniProt P30518); experiment: PDSP radioligand binding, V2
D1 = D1 (Homo sapiens, UniProt P21728); experiment: PDSP radioligand binding, D1; conditions: 10 μM
A3B2 = A3B2 (Rattus norvegicus, UniProt P04757+P12390); experiment: PDSP radioligand binding, A3B2; conditions: 10 μM
Chain of A3B2 (P04757 26-499): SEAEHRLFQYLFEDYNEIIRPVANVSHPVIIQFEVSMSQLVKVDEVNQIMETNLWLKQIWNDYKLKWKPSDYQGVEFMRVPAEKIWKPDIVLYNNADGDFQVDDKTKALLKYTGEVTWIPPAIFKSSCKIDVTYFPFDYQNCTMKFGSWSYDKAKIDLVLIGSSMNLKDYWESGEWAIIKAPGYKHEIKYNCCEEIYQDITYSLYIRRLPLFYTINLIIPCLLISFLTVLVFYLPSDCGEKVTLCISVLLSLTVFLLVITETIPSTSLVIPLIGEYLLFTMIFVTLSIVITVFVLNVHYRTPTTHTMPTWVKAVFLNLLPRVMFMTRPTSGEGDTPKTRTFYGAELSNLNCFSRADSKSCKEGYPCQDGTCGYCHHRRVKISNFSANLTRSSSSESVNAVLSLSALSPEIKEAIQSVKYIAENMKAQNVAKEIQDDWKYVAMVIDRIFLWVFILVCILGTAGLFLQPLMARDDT
Chain of A3B2 (P12390 25-500): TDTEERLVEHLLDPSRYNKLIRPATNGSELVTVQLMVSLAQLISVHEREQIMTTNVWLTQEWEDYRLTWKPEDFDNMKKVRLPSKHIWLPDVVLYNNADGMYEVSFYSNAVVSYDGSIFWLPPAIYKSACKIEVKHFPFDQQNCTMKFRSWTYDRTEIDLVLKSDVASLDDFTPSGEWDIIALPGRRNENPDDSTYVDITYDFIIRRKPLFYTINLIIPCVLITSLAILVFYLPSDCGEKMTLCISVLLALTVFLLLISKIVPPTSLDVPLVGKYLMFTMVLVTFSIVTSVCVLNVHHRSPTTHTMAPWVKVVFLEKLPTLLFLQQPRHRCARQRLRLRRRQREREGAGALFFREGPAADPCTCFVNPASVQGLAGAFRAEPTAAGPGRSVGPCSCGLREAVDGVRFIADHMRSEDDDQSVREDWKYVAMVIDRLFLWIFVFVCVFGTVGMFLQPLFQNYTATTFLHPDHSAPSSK

T1 sequence (P09483 31-630): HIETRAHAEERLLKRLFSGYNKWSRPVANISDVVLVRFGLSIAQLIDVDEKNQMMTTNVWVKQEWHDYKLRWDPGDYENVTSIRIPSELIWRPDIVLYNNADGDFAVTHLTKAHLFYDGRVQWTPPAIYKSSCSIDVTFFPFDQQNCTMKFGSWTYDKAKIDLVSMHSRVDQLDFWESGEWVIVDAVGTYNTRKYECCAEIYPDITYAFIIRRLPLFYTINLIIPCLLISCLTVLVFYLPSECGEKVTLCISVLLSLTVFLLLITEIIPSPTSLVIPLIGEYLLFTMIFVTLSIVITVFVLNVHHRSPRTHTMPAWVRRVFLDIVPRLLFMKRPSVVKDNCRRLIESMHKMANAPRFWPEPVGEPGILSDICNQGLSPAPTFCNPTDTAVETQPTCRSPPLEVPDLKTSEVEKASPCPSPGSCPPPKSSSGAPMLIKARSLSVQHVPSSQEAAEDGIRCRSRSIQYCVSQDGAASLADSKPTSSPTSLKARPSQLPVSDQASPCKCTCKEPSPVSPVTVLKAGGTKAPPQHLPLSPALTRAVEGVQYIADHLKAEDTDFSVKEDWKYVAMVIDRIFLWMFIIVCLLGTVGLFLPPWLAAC
T1 sequence (P12390 25-500): as the sequence (P12390 25-500) above
Chain of Beta2 (P07550 whole entry): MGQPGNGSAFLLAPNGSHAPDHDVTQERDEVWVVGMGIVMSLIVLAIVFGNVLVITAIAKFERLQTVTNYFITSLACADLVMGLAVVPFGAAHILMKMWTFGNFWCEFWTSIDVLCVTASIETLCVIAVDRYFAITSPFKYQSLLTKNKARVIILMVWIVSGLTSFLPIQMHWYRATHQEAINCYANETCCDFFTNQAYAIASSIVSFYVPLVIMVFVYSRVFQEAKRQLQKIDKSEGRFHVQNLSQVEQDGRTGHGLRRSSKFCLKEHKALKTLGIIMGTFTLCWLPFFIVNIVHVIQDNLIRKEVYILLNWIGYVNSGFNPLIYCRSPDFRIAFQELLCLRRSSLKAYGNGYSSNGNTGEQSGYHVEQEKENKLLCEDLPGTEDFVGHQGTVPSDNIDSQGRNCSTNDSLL
Chain of 5HT1B (P28222 whole entry): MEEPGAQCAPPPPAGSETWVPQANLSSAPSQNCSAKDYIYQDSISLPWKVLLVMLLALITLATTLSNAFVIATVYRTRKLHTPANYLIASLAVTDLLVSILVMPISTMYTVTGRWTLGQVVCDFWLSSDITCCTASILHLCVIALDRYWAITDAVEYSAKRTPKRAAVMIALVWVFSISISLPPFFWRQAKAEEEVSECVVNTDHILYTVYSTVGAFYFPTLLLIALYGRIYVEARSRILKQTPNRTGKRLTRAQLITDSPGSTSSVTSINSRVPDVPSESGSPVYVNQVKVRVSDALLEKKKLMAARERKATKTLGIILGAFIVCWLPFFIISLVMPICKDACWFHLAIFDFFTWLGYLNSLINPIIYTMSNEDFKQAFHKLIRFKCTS
Chain of D1 (P21728 whole entry): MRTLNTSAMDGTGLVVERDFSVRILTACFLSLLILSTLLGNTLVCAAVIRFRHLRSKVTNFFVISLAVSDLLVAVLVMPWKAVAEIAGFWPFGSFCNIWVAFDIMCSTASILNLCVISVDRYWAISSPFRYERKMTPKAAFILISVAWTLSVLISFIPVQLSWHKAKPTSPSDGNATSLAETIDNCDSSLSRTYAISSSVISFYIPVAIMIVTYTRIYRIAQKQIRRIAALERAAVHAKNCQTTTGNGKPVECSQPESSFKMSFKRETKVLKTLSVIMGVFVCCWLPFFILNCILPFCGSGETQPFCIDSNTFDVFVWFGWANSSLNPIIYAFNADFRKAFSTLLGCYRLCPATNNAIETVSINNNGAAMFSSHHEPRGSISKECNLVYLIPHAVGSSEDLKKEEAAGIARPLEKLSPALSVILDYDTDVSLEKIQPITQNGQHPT
Chain of V1B (P47901 whole entry): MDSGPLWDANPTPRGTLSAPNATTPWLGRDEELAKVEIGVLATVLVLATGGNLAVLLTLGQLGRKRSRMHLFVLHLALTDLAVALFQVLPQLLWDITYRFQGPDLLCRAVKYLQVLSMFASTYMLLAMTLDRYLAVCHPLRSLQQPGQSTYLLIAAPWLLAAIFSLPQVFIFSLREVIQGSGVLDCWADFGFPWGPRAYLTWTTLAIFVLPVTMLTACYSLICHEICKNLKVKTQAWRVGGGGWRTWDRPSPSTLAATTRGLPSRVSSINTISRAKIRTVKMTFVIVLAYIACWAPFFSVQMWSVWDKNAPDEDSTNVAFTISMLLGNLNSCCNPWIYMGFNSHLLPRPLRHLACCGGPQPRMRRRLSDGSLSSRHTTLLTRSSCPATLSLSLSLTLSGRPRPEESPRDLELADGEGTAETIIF
Chain of H1 (P35367 whole entry): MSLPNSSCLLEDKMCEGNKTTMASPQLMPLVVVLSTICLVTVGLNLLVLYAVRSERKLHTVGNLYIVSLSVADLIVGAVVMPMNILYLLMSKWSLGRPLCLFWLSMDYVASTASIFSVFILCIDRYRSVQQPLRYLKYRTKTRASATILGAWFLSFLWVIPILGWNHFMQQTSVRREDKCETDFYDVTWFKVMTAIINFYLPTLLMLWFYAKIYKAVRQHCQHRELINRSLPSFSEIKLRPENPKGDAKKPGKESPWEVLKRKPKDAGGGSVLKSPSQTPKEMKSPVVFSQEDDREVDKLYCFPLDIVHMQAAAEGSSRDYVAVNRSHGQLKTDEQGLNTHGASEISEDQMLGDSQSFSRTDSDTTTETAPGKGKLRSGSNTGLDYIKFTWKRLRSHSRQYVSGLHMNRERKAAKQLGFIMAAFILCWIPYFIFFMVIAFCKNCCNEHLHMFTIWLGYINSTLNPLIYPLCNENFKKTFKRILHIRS
Chain of A3B4 (P04757 26-499): as the sequence (P04757 26-499) above
Chain of A3B4 (P12392 21-495): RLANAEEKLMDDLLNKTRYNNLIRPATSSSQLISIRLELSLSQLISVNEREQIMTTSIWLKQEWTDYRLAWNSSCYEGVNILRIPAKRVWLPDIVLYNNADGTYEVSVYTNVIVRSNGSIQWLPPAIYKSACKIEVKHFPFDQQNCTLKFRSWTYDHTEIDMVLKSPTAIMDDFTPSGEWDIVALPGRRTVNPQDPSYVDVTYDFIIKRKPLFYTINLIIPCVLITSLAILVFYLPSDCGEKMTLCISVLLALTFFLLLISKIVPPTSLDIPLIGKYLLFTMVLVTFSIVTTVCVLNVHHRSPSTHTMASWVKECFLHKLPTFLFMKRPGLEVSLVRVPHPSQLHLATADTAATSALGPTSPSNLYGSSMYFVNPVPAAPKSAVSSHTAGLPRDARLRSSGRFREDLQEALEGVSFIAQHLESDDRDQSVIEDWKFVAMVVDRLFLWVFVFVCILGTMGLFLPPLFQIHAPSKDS
Chain of 5HT7 (P34969 whole entry): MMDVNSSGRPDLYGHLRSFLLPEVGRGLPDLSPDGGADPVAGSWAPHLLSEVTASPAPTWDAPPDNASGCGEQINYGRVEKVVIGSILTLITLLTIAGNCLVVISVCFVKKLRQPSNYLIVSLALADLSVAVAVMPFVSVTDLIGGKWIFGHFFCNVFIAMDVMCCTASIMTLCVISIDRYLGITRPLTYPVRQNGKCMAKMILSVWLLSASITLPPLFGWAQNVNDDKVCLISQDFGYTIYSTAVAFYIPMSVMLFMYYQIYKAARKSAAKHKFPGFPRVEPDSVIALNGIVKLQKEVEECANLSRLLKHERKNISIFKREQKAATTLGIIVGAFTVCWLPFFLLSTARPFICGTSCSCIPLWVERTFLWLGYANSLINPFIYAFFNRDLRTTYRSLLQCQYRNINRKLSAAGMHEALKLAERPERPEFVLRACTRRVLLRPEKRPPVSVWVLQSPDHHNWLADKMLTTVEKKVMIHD

`OCCCN1CCCC2CC1c1cc(-c3ccc(C(F)(F)F)cc3)ccc12` (racemic) [UKH-1114, (±)-9-(4-(Trifluoromethyl)phenyl)-3,4,5,6-tetrahydro-1,6-methanobenzo[c]azocin-2(1H)-yl)propan-1-ol] was tested, and the pKi (calcium channel) was less than 5.00, the pKi (V1A) was less than 5.00 and the “inhibition of radioligand binding (Ki column, footnote a)” value (shortened to “inhibition of radioligand binding”) (5HT3) was “^a (<50% inhibition of radioligand binding at 10 μM)”. The “inhibition of radioligand binding” value (5HT2B) was “^a (<50% inhibition of radioligand binding at 10 μM)”, the “inhibition of radioligand binding” value (SERT) was “^a (<50% inhibition of radioligand binding at 10 μM)” and the “inhibition of radioligand binding” value (A7 [1]) was “^a (<50% inhibition of radioligand binding at 10 μM)”. For the same compound, the “inhibition of radioligand binding” value (A2B4) was “^a (<50% inhibition of radioligand binding at 10 μM)”, the “inhibition of radioligand binding” value (A7 [2]) was “^a (<50% inhibition of radioligand binding at 10 μM)” and the “effect on motor performance (latency to fall, rotorod)” value (SNI mice) was “no effect”. For the same compound, the pKi (AMPA) was less than 5.00, the “inhibition of radioligand binding” value (5HT1A) was “^a (<50% inhibition of radioligand binding at 10 μM)” and the “inhibition of radioligand binding” value (DOR) was “^a (<50% inhibition of radioligand binding at 10 μM)”. The “inhibition of radioligand binding” value (Alpha2b) was “^a (<50% inhibition of radioligand binding at 10 μM)”, the “inhibition of radioligand binding” value (H1) was “^a (<50% inhibition of radioligand binding at 10 μM)” and the “inhibition of radioligand binding” value (M2) was “^a (<50% inhibition of radioligand binding at 10 μM)”. For the same compound, the “inhibition of radioligand binding” value (Alpha1b) was “^a (<50% inhibition of radioligand binding at 10 μM)”, the “inhibition of radioligand binding” value (Alpha2a) was “^a (<50% inhibition of radioligand binding at 10 μM)” and the “inhibition of radioligand binding” value (D4) was “^a (<50% inhibition of radioligand binding at 10 μM)”. For the same compound, the pKi (V1B) was less than 5.00, the “inhibition of radioligand binding” value (5HT7) was “^a (<50% inhibition of radioligand binding at 10 μM)” and the “inhibition of radioligand binding” value (Beta1) was “^a (<50% inhibition of radioligand binding at 10 μM)”. The “inhibition of radioligand binding” value (5HT2C) was “^a (<50% inhibition of radioligand binding at 10 μM)”, the “inhibition of radioligand binding” value (5HT1D) was “^a (<50% inhibition of radioligand binding at 10 μM)” and the “inhibition of radioligand binding” value (A4B2 [3]) was “^a (<50% inhibition of radioligand binding at 10 μM)”. For the same compound, the pKi (KOR) was 5.86, the “inhibition of radioligand binding” value (Beta2) was “^a (<50% inhibition of radioligand binding at 10 μM)” and the “inhibition of radioligand binding” value (A3B4) was “^a (<50% inhibition of radioligand binding at 10 μM)”. The “inhibition of radioligand binding” value (D2) was “^a (<50% inhibition of radioligand binding at 10 μM)”, the “inhibition of radioligand binding” value (M5) was “^a (<50% inhibition of radioligand binding at 10 μM)” and the “inhibition of radioligand binding” value (Alpha1a) was “^a (<50% inhibition of radioligand binding at 10 μM)”. For the same compound, the “inhibition of radioligand binding” value (M4) was “^a (<50% inhibition of radioligand binding at 10 μM)”, the “inhibition of radioligand binding” value (Beta3) was “^a (<50% inhibition of radioligand binding at 10 μM)” and the “inhibition of radioligand binding” value (5HT6) was “^a (<50% inhibition of radioligand binding at 10 μM)”. The “inhibition of radioligand binding” value (5HT1B) was “^a (<50% inhibition of radioligand binding at 10 μM)”, the pKi (NMDA) was 5.17 and the “inhibition of radioligand binding” value (A2B2) was “^a (<50% inhibition of radioligand binding at 10 μM)”. For the same compound, the “inhibition of radioligand binding” value (A4B2 [4]) was “^a (<50% inhibition of radioligand binding at 10 μM)”, the “inhibition of radioligand binding” value (BZP rat brain) was “^a (<50% inhibition of radioligand binding at 10 μM)” and the “inhibition of radioligand binding” value (5HT5a) was “^a (<50% inhibition of radioligand binding at 10 μM)”. The “effect on SNI-induced mechanical hypersensitivity” value ([5]; IV 10 mg/kg) was “complete reversal of mechanical hypersensitivity”, the “duration of relief of mechanical hypersensitivity” value ([5]; systemic 10 mg/kg) was 48 h and the “peak magnitude of effect compared with gabapentin” value ([5]; systemic 10 mg/kg vs gabapentin 100 mg/kg) was “equivalent to 100 mg/kg gabapentin”. For the same compound, the pKi (V2) was less than 5.00, the “inhibition of radioligand binding” value (D1) was “^a (<50% inhibition of radioligand binding at 10 μM)” and the “inhibition of radioligand binding” value (A3B2) was “^a (<50% inhibition of radioligand binding at 10 μM)”.
